MC4R antag cAMP: human MC4R antagonism in cAMP assay | P32245 | MC4R-expressing cells, MTII-stimulated cAMP, LANCE TR-FRET | inhibition, % at 6.5 µM | hit rate 0.48% among 360,000;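 active = inhibition above its plate's cutoff, the mean of tested wells on that plate plus 3 SD, cut at about 29% in these data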;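 also: 0% = Melanotan II alone and 100% = Melanotan II plus saturating MCL0020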
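System – human MC4R-expressing U2OS cells · Also added – Melanotan II · Dosing – one concentration, 6.5 µM nominal · Timing – 30-min compound, 1-h challenge, 1-h detection, room temperature · Measured by – Eu-cAMP/anti-cAMP TR-FRET, emission 671 nm · Replicates – singlicate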
NTR1 ag: NTR1 (human) agonism; NTR1-U2OS beta-arrestin-GFP spot imaging, agonist mode; activation, % at 20 µM; hit rate 0.17% among 330,000; AID 493036;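 active = activation at or above 40% of the spot to cytoplasm intensity ratio, with at least 20 cells analyzed; inconclusive = wells under 20 cells, flagged as cytotoxic or low count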;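 also: 0% = DMSO without peptide and 100% = 100 nM NTR1 peptide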
HGIII-sPLA2 inh: Inhibits HGIII-sPLA2 liposome hydrolysis, primary screen; hit rate 0.56% among 370,000; QFRET BODIPY PC-A2 liposome hydrolysis, fluorescence; inhibition, % at 12.2 µM;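 active = inhibition above mean plus 3 SD of compounds lying within the high and low control bounds, cut at about 19% in these data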;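 also: 0% = median of test compound wells and 100% = no enzyme DMSO wells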
Target sequence (Q9NZ20 whole entry, looked up): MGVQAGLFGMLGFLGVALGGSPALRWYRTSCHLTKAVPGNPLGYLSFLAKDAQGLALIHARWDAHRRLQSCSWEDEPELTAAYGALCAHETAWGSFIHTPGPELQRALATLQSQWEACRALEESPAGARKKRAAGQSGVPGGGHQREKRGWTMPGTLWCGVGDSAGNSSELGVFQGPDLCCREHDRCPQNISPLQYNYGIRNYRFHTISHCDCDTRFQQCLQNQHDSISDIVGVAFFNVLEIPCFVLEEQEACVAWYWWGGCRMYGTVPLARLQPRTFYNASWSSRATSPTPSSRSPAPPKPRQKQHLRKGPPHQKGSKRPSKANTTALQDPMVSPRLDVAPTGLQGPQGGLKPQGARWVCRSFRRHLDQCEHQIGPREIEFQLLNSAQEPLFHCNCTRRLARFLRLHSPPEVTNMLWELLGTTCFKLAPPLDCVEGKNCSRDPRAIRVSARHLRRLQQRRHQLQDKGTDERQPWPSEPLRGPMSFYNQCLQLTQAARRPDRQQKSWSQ
MC4R barr agon: human MC4R agonism via beta-arrestin; P32245; U2OS MC4R beta-arrestin complementation, luminescence; percent of melanotan II response, DMSO zero; activation, % at 8.9 µM; hit rate 0.98% among 360,000;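 active = activation above a per-plate cutoff, the mean activation of sample wells on that plate plus 3 SD, cut at about 8% in these data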
Bfl-1 A1 inh: inhibitors of the anti-apoptotic protein A1, read as caspase activation; MEF A1-2A-BIM cells, Caspase-Glo 3/7 luminescence, 3 h; percent of clofoctol response, vehicle zero; caspase activation, % (no concentration beside the values); hit rate 0.066% among 330,000; AID 2462;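 active = over half of replicate activation scores above 10%, or exactly half above 10 with the replicate mean above 10; inconclusive = replicate mean below 10 yet half the replicates above 10; inactive = over half of replicates below 10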
Exocytosis inh: lytic granule exocytosis inhibition. TALL-104 LAMP-1 surface exposure, flow cytometry; cells stimulated with thapsigargin and PMA. inhibition, % at 10 µM. hit rate 0.66% among 360,000. AID 651702;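 active = inhibition above about 55%, limit read from the data; inconclusive = no clear call, values can overlap the other calls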
MC4R barr conf: human MC4R beta-arrestin agonism confirmation | shares compounds with MC4R barr agon | activation, % at 8.9 µM | U2OS MC4R beta-arrestin recruitment, luminescence; scaled DMSO 0%, Melanotan II 100% | hit rate 31% among 2,400 | AID 602192;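 active = mean activation across replicates above the hit cutoff set in the earlier primary screen, cut at about 8% in these data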
MOR-DOR barr ag: counter-screen for MC4R agonists: agonists of mu-delta opioid heterodimer; activation, % at 9.2 µM; shares compounds with MC4R barr agon; hit rate 5.8% among 2,400; U2OS PathHunter beta-arrestin, beta-gal luminescence; percent of deltorphin B response, DMSO zero;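 active = mean activation across replicates exceeds the hit threshold derived in the earlier primary screen, cut at about 18% in these data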;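 also: 100% = deltorphin B at 0.9 µM final and 0% = DMSO alone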
* hit, by the source's call; ? = inconclusive; . = not tested or not shown. Only some compounds are listed: those with a hit (about 2.5% of all), similar ones and a draw of the others.

SMILES | MC4R antag cAMP | NTR1 ag | HGIII-sPLA2 inh | MC4R barr agon | Bfl-1 A1 inh | Exocytosis inh | MC4R barr conf | MOR-DOR barr ag
CC(C)COc1ccc(S(=O)(=O)NNC(=O)c2cc3ccccc3o2)cc1 | 14 | 7 | -39 | 11* | 0 | 18 | 12* | 10
CC(C)C[C@H]1COc2cc(F)ccc2S(=O)(=O)N1C | . | . | 2 | . | . | . | . | .
Cc1ccc(C(=O)Nc2ccc(C(=O)/C=C/c3cccs3)cc2)cc1 | 9 | 0 | 0 | 28* | -1 | 0 | 2 | 6
Clc1cccc(Cl)c1CON/C=N/c1ncnc2sccc12 | 10 | 6 | 8 | 12* | 0 | -2 | 3 | 5
COc1ccc(-c2cnc3c(NC(C)=O)cc(-c4cc(F)ccc4OC)cn23)cc1OC | -19 | . | -4 | 19* | . | 17 | 27* | 2
Cc1c[nH]c2cccc(-c3ccccc3)c12 | . | . | 6 | . | . | . | . | .
Cc1ccc(-c2cc(C(=O)N/N=C/c3c(C)nn(C)c3C)c3ccccc3n2)cc1C | 10 | 12 | -11 | 11* | 0 | 0 | 9.3* | 4
COc1ccc(OC)c(S(=O)(=O)Nc2ccc(C(=O)Nc3cc(C)on3)cc2)c1 | . | . | -16 | . | . | . | . | .
O=C1/C(=C\c2ccc(O)cc2)SC(=S)N1Cc1ccccc1 | -11 | 2 | -35 | -3 | 1 | 1 | . | .
COC(=O)C1CN(Cc2ccc(F)cc2)CCS(=O)(=O)N1Cc1ccc(C(F)(F)F)cc1 (stereo not given) | . | . | 2 | . | . | . | . | .
COc1cccc(C(=O)n2ccc3ccc(-c4ccc5ccn(Cc6ccc(C#N)cc6)c5c4)cc32)c1 | . | . | 1 | . | . | . | . | .
O=C1/C(=C/c2ccc(F)cc2)SC(=S)N1Nc1ncc(C(F)(F)F)cc1Cl | 2 | 0 | 10 | 9.9* | -1 | 1 | 5 | 2
COCCCN1C(=O)[C@H](CC(=O)NCC23CC4CC(CC(C4)C2)C3)[C@]2(C(=O)OC)CCCCC=C12 | . | . | -4 | . | . | . | . | .
O=C(CSc1nc2ccccc2nc1N1CCCCC1)N1CCN(S(=O)(=O)c2ccccc2)CC1 | . | . | 12 | . | . | . | . | .
CCC(C)c1ccc(C2C3=C(Nc4nc(N)[nH]c(=O)c42)c2ccccc2C3=O)cc1 (stereo not given) | -16 | 12 | 5 | 10* | -1 | 0 | -2 | 1
COc1cc(NC(=O)c2cc([N+](=O)[O-])ccc2NC(=O)CNCc2ccccn2)cc(OC)c1 | 15 | 0 | 1 | 1 | 0 | -2 | . | .
COc1ccccc1C(=O)NC(=O)COC(=O)Cc1n[nH]c(=O)c2ccccc12 | 8 | 0 | 10 | 0 | 0 | 2 | . | .
CC(Sc1nccn1C)C(=O)c1ccc(Br)cc1 (stereo not given) | 8 | -1 | 2 | 0 | 0 | -6 | . | .
Cc1sc2nc(SCC(=O)Nc3ccccc3F)[nH]c(=O)c2c1C | -2 | 1 | -4 | 12* | 0 | -4 | 2 | 4
O=C(Nc1ccc(C(=O)O)cc1)Nc1cccc([N+](=O)[O-])c1 | 3 | 0 | -2 | -3 | -4 | -4 | . | .
O=C(CSc1nc2c(sc3ccccc32)c(=O)n1Cc1ccco1)NCC1CCCO1 (stereo not given) | 10 | 18 | 6 | 22* | -1 | 0 | 0 | 1
NC(=O)c1c(NC(=O)Cn2nc(C(=O)O)c3ccccc3c2=O)sc2c1CCCC2 | 2 | 33 | 0 | 10* | 0 | -1 | 8 | 4
O=C(CCCCn1c(=O)c2ccccc2n(Cc2ccc(Cl)cc2)c1=O)NCc1ccco1 | -4 | 8 | 1 | 12* | 2 | -2 | 0 | 4
Cc1cc(-n2nnc3ccccc32)nc2ccccc12 | -3 | 7 | -4 | 18* | 0 | -2 | -1 | 2
COC(=O)C1=C(C)N(Cc2cccc(C(F)(F)F)c2)C(=NCc2ccc(OC)cc2)NC1c1ccc(Cl)cc1 (stereo not given) | . | . | 11 | . | . | . | . | .
SMILES | MC4R antag cAMP | NTR1 ag | HGIII-sPLA2 inh | MC4R barr agon | Bfl-1 A1 inh | Exocytosis inh | MC4R barr conf | MOR-DOR barr ag
CSC1=NCCN1C(=O)c1c(-c2ccccc2Cl)noc1C | 9 | 0 | 2 | -2 | 1 | -3 | . | .
O=C1CC(c2ccccc2)=C(c2ccccc2)C1 | 14 | . | 0 | 1 | . | -2 | . | .
Cc1ccc(C)c(SCC(=O)OC/C(O)=C(\C#N)c2nc3ccccc3[nH]2)c1 | -10 | . | -7 | 17* | . | 2 | -1 | 12
COC(=O)C1=C(C)N(Cc2ccccc2)C(=NCc2ccccc2)N[C@H]1c1cccc(F)c1 | 11 | 18 | 2 | 9.6* | 0 | 10 | 11* | 11
COc1cccc(-c2cc3nc(C)c(C)c(N4CCN(Cc5ccco5)CC4)n3n2)c1 | . | . | -9 | . | . | . | . | .
CCOc1ccc(C(=O)Nc2ccc(NC(=O)c3ccco3)c(Cl)c2)cc1Br | 1 | 16 | -2 | 36* | -1 | 0 | 6 | 16
Cc1cccnc1C(NC(=O)C1CCN(CCOc2ccc(Cl)cc2Cl)CC1)c1ccc(Cl)cc1 (stereo not given) | 3 | . | -5 | 34* | . | 11 | 17* | 8
COC(=O)[C@]12C[C@H](CC(=O)NCC3CCCCC3)C(=O)N(Cc3cccc4ccccc34)C1=C[C@H](C(C)(C)C)O[C@@H]2C | . | . | -3 | . | . | . | . | .
CCC1(C)Cc2c(sc3nc(SCC(=O)c4ccccc4)[nH]c(=O)c23)CO1 (stereo not given) | 18 | 8 | -51 | 12* | 0 | 3 | -1 | 7
CN1/C(=C\C(=S)Nc2ccccc2)C(C)(C)c2ccccc21 | 12 | -2 | 14 | -2 | 1 | -1 | . | .
O=C(CSCc1ccc(Cl)cc1)Nc1ccc(-c2nnc(-c3ccccc3)o2)cc1 | -2 | 1 | 5 | 9.9* | -3 | -1 | 2 | 2
CSCCC(=O)N1CCC(n2nccc2NC(=O)CCc2ccccc2)CC1 | 5 | 2 | -2 | -3 | -1 | -3 | . | .
OC(CNCCc1ccc(Cl)cc1)COc1ccc2ccccc2c1 (stereo not given) | -4 | . | -16 | 20* | . | 44 | 15* | 5
COc1ccc(C)cc1NC(=O)COC(=O)c1ccc2c(c1)OCCO2 | 1 | 1 | 10 | 10* | -1 | 0 | -2 | 17
CCOc1ccc(-c2nnc3n2N=C(c2ccc(OC)cc2)CS3)cc1 | -7 | 2 | -22 | 12* | 1 | -2 | 3 | 7
